Data taken from ChEMBL document CHEMBL1133514, “Activation mechanisms of nucleoside phosphoramidate prodrugs” (J Med Chem, 2000).

Tests used:
[1] = Rate constants determined using 31P NMR Kinetics experiments at 37 degrees Centigrade; assay type: ADME
Outline: (§1)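 Compound (0.015-0.076 mmol) dissolved in about 90 µL CH3CN or THF, then diluted to 0.50 mL with 0.1-0.4 M cacodylate or acetate buffer; pH 7.4 target (7.0-8.0 accepted), 37 °C. Monitored by 31P NMR every 2.5 min for 30 min, then every 5 min; relative peak areas fitted by least squares to first-order kinetics to give rate constants and t1/2.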

[2] = Half-life period for the compound was determined; assay type: ADME; outline: as §1

## Cc1cn([C@H]2C[C@H](O)[C@@H](COP(=O)(O)N(C)CCBr)O2)c(=O)[nH]c1=O
[1]
  K: 0.2 min⁻¹
[2]
  half-life: 3.4 min

## CCN(CC)CC.Cc1cn([C@H]2C[C@H](O)[C@@H](COP(=O)(O)N(C)CCBr)O2)c(=O)[nH]c1=O
[1]
  K: 0.19 min⁻¹
[2]
  half-life: 3.7 min

## Cc1cn([C@H]2C[C@H](O)[C@@H](COP(=O)(On3nnc4ccccc43)N(C)CCBr)O2)c(=O)[nH]c1=O (some centres undefined)
[1]
  K: 0.15 min⁻¹
[2]
  half-life: 4.7 min

## COP(=O)(OCC1CCCO1)N(C)CCO (centres undefined)
[1]
  K: 0.43 min⁻¹
[2]
  half-life: 1.6 min

## O=P(O)(OCC1CCCO1)On1nnc2ccccc21 (centres undefined)
[1]
  K: 0.011 min⁻¹
[2]
  half-life: 61 min

## Cc1cn([C@H]2C[C@H](O)[C@@H](COP(=O)(O)On3nnc4ccccc43)O2)c(=O)[nH]c1=O
[1]
  K: 0.0042 min⁻¹
[2]
  half-life: 164 min

## CN(CCBr)P(=O)(OCC1CCCO1)On1nnc2ccccc21 (centres undefined)
[1]
  K: 0.094 min⁻¹
[2]
  half-life: 7.4 min
